From ChEMBL document CHEMBL1932954, “An expedient synthesis of honokiol and its analogues as potential neuropreventive agents” (Bioorg Med Chem Lett, 2012) come the findings set out here.

Calls of active or inactive are those of the source. The calls are words filed in the database; no cut-off is given here.

For data set [1], the system named is SH-SY5Y. Briefly: Neuroprotective activity in human SH-SY5Y cells assessed as inhibition of CHP and TBHP-induced cell death at 10 uM incubated for 30 mins prior to challenge measured after 3 hrs by MTT assay. Format: functional, cell-based. A digest of the protocol:
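SH-SY5Y human neuroblastoma cells pretreated with compound at 10 µM for 30 min, then exposed to cumene hydroperoxide (CHP) or tert-butyl hydroperoxide (TBHP) at 300 µM for 3 h. Viability read by MTT and expressed relative to untreated control set as 100%. Mean ± SEM, n = 3; ANOVA.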
For orientation: Tetrazolium dyes change colour on reduction, which living cells bring about.

For data set [2], the system named is SH-SY5Y. Briefly: Neuroprotective activity in human SH-SY5Y cells assessed as inhibition of MPP+-induced cell death after 24 hrs by MTT assay. The data set is classed as functional, cell-based. A digest of the protocol:
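SH-SY5Y neuroblastoma cells co-treated with MPP+ (1 mM) and compound (10–30 µM) at the same time for 24 h. MTT read-out, given as percent viability versus control without MPP+. Mean ± SEM, n = 4; ANOVA.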

Data set [3] concerns SH-SY5Y. The data set can be described thus: Neuroprotective activity in MPP+-stimulated human SH-SY5Y cells assessed as cell survival at 30 uM measured 24 hrs after MPP+-challenge by MTT assay. The data set is classed as functional. The following applies: read-out: Survival. In short, it runs like this: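 SH-SY5Y neuroblastoma cells were co-treated with MPP+ (1 mM) and test compound (10–30 µM) for 24 h, with no pretreatment. Viability was read by MTT assay and given as percent of control without MPP+. Values are mean ± SEM, n = 4, compared by ANOVA.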

A short description of data set [4]: Cytotoxicity against human SH-SY5Y cells assessed as cell viability at 300 uM by MTT assay. The data set is classed as cell-based. The following applies: read-out: Activity. A digest of the protocol:
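SH-SY5Y human neuroblastoma cells were exposed to cumene hydroperoxide (CHP) or tert-butyl hydroperoxide (TBHP) at 300 µM for 3 h. Viability was read by MTT assay and expressed relative to untreated control cultures set as 100%. Values are mean ± SEM, n = 3, compared by ANOVA.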

For `C=CCc1cc(-c2cc(CCC)ccc2O)ccc1O`, the inhibition entry in the data set on SH-SY5Y [1] was “Active”. In the data set with SH-SY5Y [2], the inhibition result is “Dose-dependent effect”. For the same compound, the viability at 30 µM with SH-SY5Y [3] turned out to be 83%.
The matching figures for `CCCc1ccc(O)c(-c2ccc(O)c(CCC)c2)c1`: “Active”, “Dose-dependent effect” and 91%.
As for `C=CCc1ccc(O)c(-c2ccc(O)c(CCC)c2)c1`, the inhibition entry in the data set on SH-SY5Y [1] is “Active”. Further, the inhibition result with SH-SY5Y [2] was “Dose-dependent effect”. Moreover, in the data set on SH-SY5Y [3], the viability at 30 µM amounted to 87%.
Take `C=CCc1ccc(O)c(-c2ccc(O)c(CC=C)c2)c1`: the inhibition result with SH-SY5Y [1] was “Active”. Further, the inhibition entry in the data set with SH-SY5Y [2] was “Dose-dependent effect”.
For the compound `C=CCc1cc(-c2cccc(O)c2CC=C)ccc1O`, in the data set on SH-SY5Y [1], the inhibition entry is “Active”. Moreover, the inhibition result in the data set on SH-SY5Y [2] is “Dose-dependent effect”. Further, the viability at 30 µM in the data set with SH-SY5Y [3] amounted to 79%.
For `CC(C)(OO)c1ccccc1` [CUMENE HYDROPEROXIDE], the viability at 300 µM in data set [4] came to 64%.
On to `CC(C)(C)OO` [TERT-BUTYL HYDROPEROXIDE], for which the viability at 300 µM in data set [4] amounted to 72%.
With `C=CCc1cc(-c2ccc(O)c(CC=C)c2)ccc1O`, the inhibition result in the data set on SH-SY5Y [1] was “Active”. Moreover, the inhibition result in the data set on SH-SY5Y [2] is “Dose-dependent effect”.
`C#CCc1ccc(O)c(-c2ccc(O)c(CC=C)c2)c1`: the inhibition result in the data set on SH-SY5Y [1] is “Active”. Besides, in the data set with SH-SY5Y [2], the inhibition entry was “Dose-dependent effect”. The viability at 30 µM in the data set on SH-SY5Y [3] amounted to 80%.
